Screening data: PubChem, Johns Hopkins Ion Channel Center
A selection: hits, their analogues and other compounds. The true share with any hit is near 3.7%.
KCNQ1 inh = human KCNQ1 channel inhibition; P51787; CHO-K1 KCNQ1, FluxOR thallium flux fluorescence; stronger effect = higher value; B-score at 10 µM; 310,000 compounds, 1.3% hits; AID 2642;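 active means compounds whose thallium flux B-score, printed positive for inhibition, exceeds three library SD while starting fluorescence stays within three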;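 further: channel opened by potassium depolarization with thallium stimulus after 20 min compound exposure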
KCNK3 block = human KCNK3 channel inhibition, primary screen. CHO-KCNK3 thallium flux, FluxOR fluorescence; stronger effect = lower value. B-score at 10 µM. 340,000 compounds, 0.84% hits. AID 602410;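 active means B-score under library mean minus 4 SD, starting fluorescence ratio at most library mean plus 5 SD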;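 further: more negative B-score means stronger inhibition of thallium flux through KCNK3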
Kir21 block = inhibitors of mouse Kir2.1 inward-rectifier potassium channel | AID 1672 | 310,000 compounds, 0.85% hits | HEK293-Kir2.1, FluxOR thallium flux fluorescence; stronger effect = lower value | P35561 | B-score at 10 µM;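 active means fluorescence ratio B-score at or below minus 3 SD of library scores, with starting-brightness B-score within 2 SD, cut at about -4.2 in these data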;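 further: channel flux triggered by added potassium and thallium sulfate stimulus; B-score of peak minus minimum fluorescence over baseline after thallium stimulus; more negative B-score means stronger Kir2.1 block with less thallium influx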
Target sequence (P35561 whole entry, looked up): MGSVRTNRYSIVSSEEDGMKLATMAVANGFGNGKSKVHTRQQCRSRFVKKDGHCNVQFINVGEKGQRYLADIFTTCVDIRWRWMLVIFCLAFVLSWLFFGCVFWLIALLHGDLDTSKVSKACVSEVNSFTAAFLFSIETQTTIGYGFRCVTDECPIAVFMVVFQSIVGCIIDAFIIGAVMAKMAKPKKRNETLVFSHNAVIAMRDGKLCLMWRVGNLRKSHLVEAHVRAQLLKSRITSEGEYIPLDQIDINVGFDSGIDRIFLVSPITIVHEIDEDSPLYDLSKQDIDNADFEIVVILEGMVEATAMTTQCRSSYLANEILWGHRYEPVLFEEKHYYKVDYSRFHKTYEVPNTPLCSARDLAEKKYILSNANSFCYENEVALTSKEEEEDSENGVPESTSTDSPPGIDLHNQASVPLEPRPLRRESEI
KCNK9 block = inhibitors of human KCNK9 two-pore domain potassium channel; 310,000 compounds, 1.2% hits; B-score at 10 µM; HEK293 KCNK9, FluxOR thallium flux fluorescence; stronger effect = lower value; Q9NPC2;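 active means ratio B-score over 3 SD below the library mean, with starting fluorescence within 5 SD of its mean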;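 further: negative B-score means less thallium flux so channel inhibition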
KCNQ1 pot = potentiators or activators of human KCNQ1 potassium channel. B-score at 10 µM. P51787. CHO-K1 KCNQ1, thallium flux FluxOR fluorescence; stronger effect = higher value. 310,000 compounds, 0.35% hits;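 active means fluorescence ratio B-score, a plate-corrected score, at least three library SD, with initial intensity B-score within 5 SD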
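Assay system: stable KCNQ1 CHO-K1 line; medium: assay buffer, equal DMSO in all wells; timing: 90 min dye loading and 20 min compound exposure, both at room temperature; technique: kinetic FluxOR thallium fluorescence, 10-s 1-Hz baseline, 110-s post-stimulus read; read-out basis: B score of baseline-normalized fluorescence ratio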
hERG protect = hERG (human) protection from proarrhythmic block. Q12809. CHO-hERG, FluxOR thallium flux, dofetilide IC70 present. activation (rescue from dofetilide block), less the hit threshold, % at 10 µM. 310,000 compounds, 0.51% hits. AID 1511;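 active means activation above the mean of controls blocked by dofetilide plus 5 SD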;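 further: thallium influx through hERG after potassium depolarization seen as dye fluorescence rise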
KCNK9 block conf = confirmation of human KCNK9 potassium channel inhibitors; inhibition, % at 10 µM; shares compounds with KCNK9 block; HEK293 KCNK9 cells, FluxOR thallium flux fluorescence; 4,900 compounds, 43% hits;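 active means thallium signal inhibited by more than 5 SD of the compound-free buffer control wells, on both duplicate plates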
Kir21 sel = mouse Kir2.1 off-target activity of KCNK9 modulators. shares compounds with KCNK9 block. Kir2.1 cells, FluxOR thallium flux fluorescence. inhibition, % at 10 µM. 4,900 compounds, 4% hits. AID 492993;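 active means thallium signal drop more than 5 SD beyond the mean of the no-compound control wells, seen in both duplicate plates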;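 further: signal is fluorescence rise after thallium addition divided by baseline fluorescence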
HEK293 Tl ctr = second counter-screen for KCNK9 modulators: effect in non-induced cells; shares compounds with KCNK9 block; non-induced KCNK9-HEK293, FluxOR thallium flux; inhibition, % at 10 µM; 4,900 compounds, 40% hits; AID 492997;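 active means thallium signal drop beyond 5 SD of the untreated control mean, on both duplicate plates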
Hits are given with their value; – = inactive; · = no result given.

SMILES | KCNQ1 inh | KCNK3 block | Kir21 block | KCNK9 block | KCNQ1 pot | hERG protect | KCNK9 block conf | Kir21 sel | HEK293 Tl ctr
N/C(Cc1ccc(Cl)cc1)=N\OC(=O)C1CCCCC1 | – | – | – | – | – | – | · | · | ·
CC(C)[C@@H]1CC[C@@H](C)C[C@H]1OC(=O)C[n+]1cc(-c2ccc(Cl)cc2)n2c1CCCCC2 | – | – | -8.1 | -13 | – | – | 60% | 70% | –
O=C(COc1ccc2ccccc2c1)Nc1cccc2cccnc12 | – | – | – | -8.7 | – | – | 46% | – | 39%
CN(CC(=O)Nc1cccc(F)c1)C(=O)c1ccccc1Cc1ccccc1 | – | – | – | – | – | – | · | · | ·
CCN(C(=S)Nc1ccc(Oc2ccccc2)cc1)c1ccccc1 | – | – | – | – | – | – | – | – | –
Cc1cccn2c(NCc3ccc4c(c3)OCO4)c(-c3ccc(O)cc3)nc12 | – | – | – | – | – | – | · | · | ·
CCn1nc(C)c(/C=N/NC(=O)c2ccc3c(c2)c(C)c(C)n3Cc2ccccc2)c1C | – | – | – | -15 | – | – | 54.5% | – | 28.5%
C=CCNc1cc(N2CCCC2)ccc1[N+](=O)[O-] | – | – | – | – | – | – | · | · | ·
O=C(NC(=S)Nc1ccccc1N1CCOCC1)c1ccco1 | – | – | – | – | – | – | · | · | ·
COc1cc(/C=N/OCC(=O)NC23CC4CC(CC(C4)C2)C3)ccc1OCc1ccccc1 | – | – | – | – | – | – | – | – | 26.5%
COC(=O)c1ccccc1NC(=O)CN(C)Cc1ccccc1 | – | – | – | -9.9 | – | – | 39.0% | – | 38.5%
CC(OC(=O)c1ccccc1NS(=O)(=O)c1cccc(C(F)(F)F)c1)C(=O)N(C)Cc1ccccc1 (configuration not stated) | – | – | – | -13 | – | – | 64% | – | 31%
Cc1cc(C)c2nc(NNC(=O)c3ccc(S(=O)(=O)N4CC(C)CC(C)C4)cc3)sc2c1 (configuration not stated) | – | – | – | – | – | – | – | – | –
C=CCn1c(C)nnc1SCC(=O)N1CCN(S(=O)(=O)c2ccccc2)CC1 | – | – | – | – | – | – | · | · | ·
COc1ccccc1C/C(N)=N/OC(=O)COc1cccc(C)c1 | – | – | – | – | – | – | – | – | –
COc1ccc(OCCC(=O)OCC(=O)NCc2ccccc2OC)cc1 | – | – | – | – | – | – | · | · | ·
O=S(=O)(N/N=C/c1cn(Cc2ccccc2)c2ccccc12)c1ccccc1 | – | – | – | – | – | – | · | · | ·
CC1CC(C)CN(S(=O)(=O)c2cccc3nsnc23)C1 (configuration not stated) | – | – | – | – | – | – | · | · | ·
O=C(NC(c1ccc(Cl)cc1)c1c(O)ccc2ccccc12)c1ccccc1 (configuration not stated) | · | – | · | · | · | · | · | · | ·
Cc1cc(C)nc(SCc2csc(-c3ccccc3)n2)n1 | – | – | – | -11.4 | – | – | 53.0% | – | 35.0%
CC(=O)N1c2ccc3ccccc3c2C(C)CC12CCCCC2 (configuration not stated) | – | – | – | -12 | – | – | 68% | – | 48%
C[C@]12CCC(O)CC1CCC1C2CC[C@]2(C)C(c3cc(C(F)(F)F)n[nH]3)CCC12 (some centres not stated) | – | – | – | -13 | – | – | 33% | – | 63%
O=C(OCc1ccc(Br)cc1)c1cccc(S(=O)(=O)N2CCCC2)c1 | – | – | – | -12 | – | – | – | – | 34%
